# Experiments:
# Assay type in all cases: functional, cell-based
# [1] = Cytotoxicity against human H266 cells after 72 hrs by alamar blue assay; details: H266, 72 h
# Method in brief: (§1)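 Cells seeded at 800–1000 per well (20–25 cells/µL) and left overnight to attach. Compounds were diluted serially from 10 mM DMSO stocks and tested at 8 final concentrations, 50 to 0.39 µM, in triplicate for 72 h. Vehicle control was 0.5% DMSO. Alamar blue was added to 10% final and fluorescence read after 4 h (ex 530, em 560 nm). Viability was expressed as percent of vehicle, and IC50 taken as 50% kill versus control.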
# [2] = Cytotoxicity against human M4E cells after 72 hrs by alamar blue assay; method in brief: as §1
# [3] = Cytotoxicity against human SKBR cells after 72 hrs by alamar blue assay; method in brief: as §1
# HeLa = experiment: Cytotoxicity against human HeLa cells after 72 hrs by alamar blue assay; method in brief: as §1
# NCI-H157 = experiment: Cytotoxicity against human NCI-H157 cells after 72 hrs by alamar blue assay; details: NCI-H157, 72 h; method in brief: as §1
# NCI-H460 = experiment: Cytotoxicity against human H460 cells after 72 hrs by alamar blue assay; details: NCI-H460, 72 h; method in brief: as §1
# A549 = experiment: Cytotoxicity against human A549 cells after 72 hrs by alamar blue assay; details: A549, 72 h; method in brief: as §1
# Calu-1 = experiment: Cytotoxicity against human Calu1 cells after 72 hrs by alamar blue assay; details: Calu-1, 72 h; method in brief: as §1
# NCI-H1792 = experiment: Cytotoxicity against human NCI-H1792 cells after 72 hrs by alamar blue assay; details: NCI-H1792, 72 h; method in brief: as §1
# HOP-62 = experiment: Cytotoxicity against human HOP62 cells after 72 hrs by alamar blue assay; details: HOP-62, 72 h; method in brief: as §1
# NCI-H1299 = experiment: Cytotoxicity against human NCI-H1299 cells after 72 hrs by alamar blue assay; details: NCI-H1299, 72 h; method in brief: as §1
# LOX IMVI = experiment: Cytotoxicity against human LOXIMVI cells after 72 hrs by alamar blue assay; method in brief: as §1
# M14 = experiment: Cytotoxicity against human M14 cells after 72 hrs by alamar blue assay; details: M14, 72 h; method in brief: as §1
# [4] = Cytotoxicity against human 292G cells after 72 hrs by alamar blue assay; method in brief: as §1
Compound,IC50 [1],IC50 [2],IC50 [3],IC50 (HeLa),IC50 (NCI-H157),IC50 (NCI-H460),IC50 (A549),IC50 (Calu-1),IC50 (NCI-H1792),IC50 (HOP-62),IC50 (NCI-H1299),IC50 (LOX IMVI),IC50 (M14),IC50 [4]
CCCOC(=O)/C=C/c1ccc(O)c(OC)c1,20.4 µM,18.5 µM,24.5 µM,5.62 µM,15.2 µM,25.2 µM,15.6 µM,48.9 µM,34.1 µM,22.4 µM,40.3 µM,15.2 µM,28.1 µM,35.9 µM
COc1cc(/C=C/C(=O)OCCCCCCO[N+](=O)[O-])ccc1OCCCCCCO[N+](=O)[O-],> 50 µM,> 50 µM,> 50 µM,> 50 µM,> 50 µM,> 50 µM,> 50 µM,27.8 µM,> 50 µM,> 50 µM,> 50 µM,> 50 µM,> 50 µM,> 50 µM
O=C(/C=C/c1ccc(OCCCCCO[N+](=O)[O-])c(O)c1)OCCCCCO[N+](=O)[O-],> 50 µM,> 50 µM,2.71 µM,5.73 µM,> 50 µM,> 50 µM,0.45 µM,> 50 µM,> 50 µM,> 50 µM,> 50 µM,7.23 µM,> 50 µM,> 50 µM
O=C(/C=C/c1ccc(O)c(O)c1)OCCCCO[N+](=O)[O-],23.3 µM,17.5 µM,4.55 µM,2.25 µM,5.19 µM,3.52 µM,22.6 µM,21.7 µM,15.4 µM,10 µM,3.14 µM,> 50 µM,19.9 µM,16.7 µM
COc1cc(/C=C/C(=O)OCc2c(-c3ccccc3)no[n+]2[O-])ccc1O,13.4 µM,3.37 µM,4.98 µM,7.82 µM,4.53 µM,7.03 µM,2.06 µM,22.9 µM,11.1 µM,8.66 µM,12.9 µM,13.8 µM,14 µM,16.5 µM
CCCCCOC(=O)/C=C/c1ccc(O)c(OC)c1,> 50 µM,> 50 µM,> 50 µM,> 50 µM,> 50 µM,> 50 µM,> 50 µM,> 50 µM,> 50 µM,> 50 µM,> 50 µM,> 50 µM,> 50 µM,> 50 µM
COc1cc(/C=C/C(=O)OC(C)C)ccc1O,> 50 µM,> 50 µM,> 50 µM,31.1 µM,> 50 µM,> 50 µM,> 50 µM,> 50 µM,> 50 µM,> 50 µM,> 50 µM,> 50 µM,> 50 µM,> 50 µM
COc1cc(/C=C/C(=O)OCCCCO[N+](=O)[O-])ccc1O,24.8 µM,20.3 µM,8.92 µM,6.35 µM,12.9 µM,19.5 µM,8.82 µM,30.1 µM,20.8 µM,13.1 µM,4.51 µM,20.4 µM,32.5 µM,28.4 µM
COc1cc(/C=C/C(=O)OC(C)CCOc2no[n+]([O-])c2S(=O)(=O)c2ccccc2)ccc1O (stereo unspecified),0.43 µM,1.18 µM,0.4 µM,0.4 µM,0.41 µM,0.42 µM,0.42 µM,0.45 µM,0.4 µM,0.42 µM,0.41 µM,0.41 µM,0.41 µM,1.77 µM

# From ChEMBL document CHEMBL2086326, “Biological activity evaluation and structure-activity relationships analysis of ferulic acid and caffeic acid derivatives for anticancer” (Bioorg Med Chem Lett, 2012)
